# Compound activity deposited in PubChem by The Scripps Research Institute Molecular Screening Center.
# Sampled rows, rich in hits. Any-hit rate of the full collection: about 2.6%.
# PRMT1 inh – PRMT1 methyltransferase inhibitors, primary screen, biochemical, fluorescence polarization; AID 652257, 2013; recombinant PRMT1, activity-based probe fluorescence polarization; hit rate 1.3% among 370,000; inhibition, % at 2.79 µM;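 active = inhibition above about 21% made by adding two undisclosed values, limit read from the data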
# SIAE inh – human SIAE inhibitors, primary screen, biochemical, fluorescence polarization, FP-Rh probe, 1536-well HTS | hit rate 0.69% among 370,000 | SIAE FP-Rh probe binding | Sialate O-acetylesterase (Homo sapiens), Q9HAT2 | AID 1053197, 2014 | inhibition, % at 9.66 µM;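 active = inhibition above a cutoff: mean of compounds within the control limits plus 3 SD of those, cut at about 17% in these data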
# TCR CD3 inh – inhibitors of human TCR-CD3 interaction, primary screen, biochemical, fluorescence, TAMRA-labeled TCR probe | T-cell receptor (TCR) | inhibition, % at 9.4 µM | hit rate 0.37% among 360,000 | AID 651800, 2012; in the data active = inhibition above about 19%;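 note: recombinant mutant TCR 2C K166C tagged with TAMRA read by polarization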
# HTRA1 inhibitor – HTRA1 serine protease inhibitors, primary screen, biochemical, fluorescence polarization, HTS; recombinant HTRA1, FP-rhodamine activity-based probe; inhibition, % at 5.96 µM; hit rate 0.5% among 340,000; in the data active = inhibition above about 36%
# Target sequence (Q92743 whole entry, looked up): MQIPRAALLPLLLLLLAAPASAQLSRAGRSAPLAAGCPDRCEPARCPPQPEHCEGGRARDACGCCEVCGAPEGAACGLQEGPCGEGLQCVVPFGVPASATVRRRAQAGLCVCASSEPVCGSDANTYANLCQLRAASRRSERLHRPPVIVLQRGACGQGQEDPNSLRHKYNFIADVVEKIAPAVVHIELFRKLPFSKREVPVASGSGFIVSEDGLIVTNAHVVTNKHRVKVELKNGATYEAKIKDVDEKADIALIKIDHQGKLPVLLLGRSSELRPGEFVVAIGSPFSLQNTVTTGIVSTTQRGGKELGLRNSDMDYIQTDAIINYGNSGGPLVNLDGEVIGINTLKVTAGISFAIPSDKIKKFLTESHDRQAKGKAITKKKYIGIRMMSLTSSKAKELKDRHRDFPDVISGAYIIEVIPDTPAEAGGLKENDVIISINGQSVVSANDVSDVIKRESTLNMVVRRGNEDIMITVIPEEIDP
# mABHD4 FP – ABHD4 inhibitors, primary screen, biochemical, fluorescence polarization, mouse; (Lyso)-N-acylphosphatidylethanolamine lipase (Mus musculus), Q8VD66; purified mABHD4, FP-Rh probe fluorescence polarization; inhibition, % at 8.92 µM; hit rate 0.54% among 370,000; AID 720543, 2013;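 active = inhibition exceeding the mean over every tested compound plus 3 SD, cut at about 30% in these data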
#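 System: mouse ABHD4 enzyme, wild type / Medium: HEPES pH 7.0, NaCl, Pluronic buffer / Reagent: FP-Rh activity-based fluorescent probe / Control set: S159A mutant high control, sample median low control / Detection: fluorescence polarization with parallel and perpendicular emission, 525/598 nm / Schedule: 45 min + 60 min at 25 °C / Compound dosing: 8.92 µM, single dose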
# Numbers stand for hits; 0 = inactive; - = not tested or not shown.
SMILES,PRMT1 inh,SIAE inh,TCR CD3 inh,HTRA1 inhibitor,mABHD4 FP
Cn1c(=O)c(=O)n(C)c2cc(N3CCOCC3)c(NS(=O)(=O)c3ccc(F)c(Cl)c3)cc21,0,0,0,0,0
S=c1[nH]nc(Nc2ccccc2Cl)s1,23.4,0,0,0,0
Clc1cccc(CNc2ccn3nc(-c4ccco4)cc3n2)c1,22.8,0,0,-,0
CCCC(=O)N(c1ccc2oc(=O)sc2c1)S(=O)(=O)c1ccccc1,49.8,0,0,0,0
Cc1ccc(-c2cc[n+](Cc3ccccc3)cc2)cc1,0,0,0,0,0
CC(=O)C1=C(C)N(Cc2ccc(Cl)cc2)C(=S)NC1c1cccc(Br)c1 (stereo unspecified),0,0,0,-,0
Cc1oc(-c2cccs2)nc1CS(=O)CC(=O)NCCc1ccccc1 (stereo unspecified),22,0,0,0,0
CC(=O)NC(c1ccco1)c1ccc2cccnc2c1O (stereo unspecified),-,-,-,0,-
O=C(CCN1CCOCC1)c1ccc2c(c1)OCCO2,23.8,0,0,0,0
CCCCCCCN(C(=O)CCl)c1ccccc1C,46.8,0,0,0,0
CSc1ccccc1NC(=O)C(C)N(C)CC(=O)N1CCN(Cc2ccccc2)CC1 (stereo unspecified),0,0,0,0,0
CCN1CCN(c2cc(C(C)C)nc3c(-c4ccccc4)c(C)nn23)CC1,0,18,0,-,0
Oc1ccc(-c2cnns2)c(O)c1,23.9,0,0,0,0
COc1cc(/C=C2\S/C(=N/S(=O)(=O)Cc3ccccc3)NC2=O)c([N+](=O)[O-])cc1OC,0,0,0,0,0
C[C@H](CO)N1C[C@H](C)[C@@H](CN(C)C(=O)Nc2ccc(C(F)(F)F)cc2)Oc2c(NC(=O)Nc3ccc(C(F)(F)F)cc3)cccc2C1=O,0,0,20,0,0
COc1cccc(Nc2ccc(N3CCCCC3)cc2)c1OC,24,0,0,0,0
CC1(C)OC2OC(C3COC(=O)O3)C(OC(=O)c3ccccc3)C2O1 (stereo unspecified),0,0,0,0,0
O=C(O)c1ccc(-c2ccc(/C=C3\NC(=O)N(Cc4ccc(Cl)cc4)C3=O)o2)cc1Cl,43.1,0,0,0,0
CC1CCN(C(=O)c2[nH]cnc2C(=O)Nc2ccccc2F)CC1,0,0,0,0,0
Nn1c(SCC(=O)Nc2ccc(F)cc2)nnc1C1CCCCC1,0,0,0,0,0
CCOC(=O)C1Nc2ccc(C)cc2C2C=CCC12 (stereo unspecified),22.6,0,0,0,0
c1ccc(OCCNc2ccn3nc(-c4ccco4)cc3n2)cc1,21.5,0,0,-,0
O=C(CSC1=NS(=O)(=O)c2ccccc21)Nc1ccccc1,62.7,0,0,0,0
O=C(O)CSc1cc(NS(=O)(=O)c2ccc(Cl)cc2)c2ccccc2c1O,44,0,0,0,39
CCOc1cc(Br)cc(/C=C2\SC(=Nc3ccccc3)NC2=O)c1O,24.1,0,0,0,0
SMILES,PRMT1 inh,SIAE inh,TCR CD3 inh,HTRA1 inhibitor,mABHD4 FP
CCN(C(=O)CSc1nnc(-c2ccc(C)cc2)n1N)c1c(N)n(Cc2ccccc2)c(=O)[nH]c1=O,0,0,0,0,0
CC1(C)Cc2c(c(-c3ccco3)nc3sc4c(NCC5CCCO5)ncnc4c23)CO1 (stereo unspecified),23,0,0,0,0
CCn1c(SCC(=O)N/N=C/C=C\c2ccco2)nc2ccccc21,21,0,0,0,0
CC[n+]1c(/C=C/C=C/N(C(C)=O)c2ccccc2)sc2ccccc21,35.2,0,0,0,0
O=C(O)C(=Cc1ccccc1[N+](=O)[O-])c1ccc2c(c1)OCO2,0,0,0,0,0
Cc1ccc2nc(N3C(=O)C(O)=C(C(=O)c4ccco4)C3c3ccc(C)o3)sc2c1 (stereo unspecified),0,0,0,0,0
O=C(/C=C/c1ccccc1)c1ccccc1,0,0,0,0,0
CC1(C(=O)NS(=O)(=O)c2cccs2)CCN1C(=O)C1CC1 (stereo unspecified),0,0,0,-,0
Oc1ccc2ccccc2c1CNc1ccccc1,0,0,0,0,0
O=C(COC(=O)C1COc2ccccc2O1)NC1CCS(=O)(=O)C1 (stereo unspecified),0,0,0,0,0
COc1ccc(C/C(C)=N/NC(=O)c2ccc(Cl)cc2)cc1,0,0,0,0,0
Fc1ccc(-c2csc(=S)[nH]2)cc1,22,0,0,0,0
Cc1cc(C(=O)N/N=C/c2ccc([N+](=O)[O-])s2)n[nH]1,0,0,0,0,0
CC1(C)C(C(=O)O)N2C(=O)C(NC(=O)Cc3ccccc3)C2S1=O (stereo unspecified),23,0,0,0,0
NC(=O)c1c(NC(=O)C2CC=CCC2C(=O)O)sc2c1CCCCC2 (stereo unspecified),23,0,0,0,0
CC(C)N(C(=O)Nc1ccc2nsnc2c1)C(C)C,25,0,0,-,0
Cc1ccc(S(=O)(=O)Nc2ccc(S(=O)(=O)Nc3nccs3)cc2)c([N+](=O)[O-])c1,0,0,0,0,0
O=C1C(=O)N(CCN2CCOCC2)C(c2ccc([N+](=O)[O-])cc2)/C1=C(/O)c1ccc2c(c1)OCO2 (stereo unspecified),23,0,0,0,0
Cc1cc2oc(=O)sc2cc1NS(=O)(=O)c1ccccc1,91.7,0,0,0,0
O=Cc1ccc(Oc2ccc(F)cc2)nc1,0,0,0,0,0
CCc1c(O)nc(SCC(=O)c2ccccc2)n(-c2ccccc2)c1=O,24,0,0,0,0
O=C(Nc1nc(=O)c2ccccc2s1)c1ccccc1,74.6,0,0,0,0
Oc1ccc2ccccc2c1C=NN1CCN(Cc2ccc(Cl)cc2)CC1,0,0,-,-,0
O=C1C(Cl)=C(N2CCOCC2)C(=O)N1c1cccc(C(F)(F)F)c1,21.6,0,0,0,0
COc1ccc2[nH]c(C(=O)N/N=C/c3ccccc3OC)cc2c1,0,0,0,0,0
NS(=O)(=O)c1ccc(NC(=S)NC2CCCCCC2)cc1,24,0,0,0,0
CCN1CCN(c2nc3c(C)cccn3c(=O)c2/C=C(\C#N)C(=O)NCCOC)CC1,22.7,0,0,0,0
